Here are results for 38 variants from the RNAGym collection of RNA variant scans (doi:10.1126/science.aae0568).

To fix the notation:
B1: tRNA (parent)
chain: GUUCCGUUGGCGUAAUGGUAACGCGUCUCCCUCCUAAGGAGAAGACUGCGGGUUCGAGUCCCGUACGGAACG

Fewer inactive variants are shown than the library holds.

The series covers variants of B1. Description: yeast fitness relative to wild type (ratio to wild type); higher = fitter; tRNA-Arg(CCU), competitive growth, 37 C, YPD. Put shortly:
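The tRNA-Arg(CCU) gene variants were made by chemical synthesis with a 3% per-site mutation rate at 69 sites and inserted at the native genomic locus of Saccharomyces cerevisiae. After pooling, the strains were competed in YPD at 37°C for 24 hours in six parallel replicates. Gene amplicons from the start population and each end population were read by 100-nucleotide paired-end sequencing, and Darwinian fitness relative to wild type was taken from genotype frequency changes. Genotypes needed ≥ 100 starting reads, and estimates < 0.5 were set to 0.5.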
For GUUCCGAUAGCGUAAUAGUAACGAGUCUCCCUCCUAAGGAGAAGACUGCGGGUUCGAGUCCCGUACGGAACG [U7A G9A G17A C24A], the yeast fitness was at most 0.5.

As for GUUCCGAUGACGUAAUGGUAACGCGUCUCCCUCCUAAGGAGAAGACUGCGGGUUUGAGUCGCGUGCGAAACG [U7A G10A C55U C61G A65G G68A], the yeast fitness was at most 0.5.

For GUUCCGAUCGCGUAAUCGUAACGCGUCUCCCUCCUAAGGAGAAGACUACGGGUUCGAGUCCCGUACGCAACG [U7A G9C G17C G48A G68C], the yeast fitness is at most 0.5.

For GUUCCGAUCGCGUAAUCGUAACGCGUCUCCCUCCUAAGGAGAAGACUACGGGUUCGAGUCCCGUACGGCACG [U7A G9C G17C G48A A69C], the yeast fitness was at most 0.5.

For GUUCCGAUGGCGUAAUGGUAACGCGUCUCCCUCCUAAGGAGAAGACUGCGGGUUUGAGUCCCGUACGGAACG [U7A C55U], the yeast fitness came to 0.555.

In the case of GUUCCGAUGACGUAAUGGUAACGCGUCUCCCUACUCAGGAGAAGACUGCGGGUUCGAGUCCCGUACGGUACG [U7A G10A C33A A36C A69U], the yeast fitness is at most 0.5.

On to GUUCCGAUGCCGUAAUGGUAACGCGUGUCCCACCUAAGGAGAAGACUGCGGGUUCAUGUCCCGUACGGAACG [U7A G10C C27G U32A G56A A57U], for which the yeast fitness was at most 0.5.

In the case of GUUCCGAUCGCGUAAUCGUAACGCGUCUCCCUCCUAAGGAGAAGACUGCGGGUUCGAGUCCCGUACGGAACG [U7A G9C G17C], the yeast fitness turned out to be 0.55.

Consider GUUCCGAUGGCGUAAUGGUAACGCGUCUCCCUCCUAAGGAGAAGACUGCGGGUUCGAGUACCGUACGGAACG [U7A C60A], for which the yeast fitness is 0.577.

Take GUUCCGAUCGCGUAAUGGUAACGAGUCUCCCUCCUAAGGAGAUGACUGCGGAUUCGAGUCCCGUACGGAACG [U7A G9C C24A A43U G52A]: the yeast fitness is at most 0.5.

For GUUCCGAUCGCGUAAUGGUAACGCGUCUCCCUCCUAAGGCGAAGACCGCGGGUUCGAGUCCCGUACGGAACG [U7A G9C A40C U47C], the yeast fitness is at most 0.5.

As to GUUCCGAUCGCGUAAUCGUAACGCGUCUCCCUCCUAAGGAGAAGACUGCGGGUUCGAGUCUGGUCCGGAACG [U7A G9C G17C C61U C62G A65C], the yeast fitness is at most 0.5.

In the case of GUUCCGAUGCCGUAAUGGUAACGCGUCUCGCUCCUAAGGAGAAGAUUGCGGGUUCGAGUCCCGUACGGAACG [U7A G10C C30G C46U], the yeast fitness was at most 0.5.

GUUCCGAUCGCGUAAUGGUAACGCGUCUCUCUCGUAAGGAGAAGACUGCGGGUUCGAGUCCCGUACGCAACG [U7A G9C C30U C34G G68C]: the yeast fitness was 0.56.

GUUCCGAUGCCGUAAUGGUAACGCGUCUCGCUCCUUAGGAGAAGACUGCGGGUUCGAGUCCCGUACGGAACG [U7A G10C C30G A36U]: the yeast fitness is at most 0.5.

On to GUUCCGAUGACGUAAUGGUCACGCGUCUACCUCCUAAGGAGAAGACUGCGGGUUGGAGUCCCCUACGGAACG [U7A G10A A20C C29A C55G G63C], for which the yeast fitness was at most 0.5.

For GUUCCGAUCGCGUAAUGGUAACGCGUCUCCCUCCUAAGGCGAAGACUGCGGGUUCGAGUCCCGUACGGAACG [U7A G9C A40C], the yeast fitness was found to be 0.623.

For the variant GUUCCGAUGGCGUAAUGGUAACGCGUCUCCCUCCUAAGGAGAAGACUGCGGGUUCGAGUCCCGUAUGGAACG [U7A C66U], the yeast fitness stood at 0.762.

With GUUCCGAUGCCGUAAUGGUAAUGCGUGUCCCUCCUAAGGAGAAGACUGCGGGUUCGAGUCCCGUACGGAACG [U7A G10C C22U C27G], the yeast fitness turned out to be 0.577.

As for GUUCCGAUGACGUAAUGGUAACGCGUCUCACUCCUAAGGAGACGACUGCGGGUUCGAGUCCCGUAUGGAACG [U7A G10A C30A A43C C66U], the yeast fitness came to 0.553.

With GUUCCGAUGGCGUAAUGGUAACGCGUCUCCCUCCUAAGGAGAAGACUGCGGGUUCGAGUGCCGUACGGACCG [U7A C60G A70C], the yeast fitness was at most 0.5.

For the variant GUUCCGAUGACGUAAUGGUCACGCGUCUACCUCCUAAGGAGAAGACUGCGGGUUCGAGUCCCGUACGGAACG [U7A G10A A20C C29A], the yeast fitness stood at 0.543.

On to GUUCCGAUGCCGUAAUGGUAACGCGUCUCCGUCCUAAGGAGAAGACUGCGGGUUCGAGUCCCGUACUGAACG [U7A G10C C31G G67U], for which the yeast fitness was at most 0.5.

As to GUUCCGAUCGCGUAAUGGUAACGCGUCUCCCUCCUAAGGAGAAGACUGCGGGUUCGAGUCCCGUACGGAACG [U7A G9C], the yeast fitness was 0.674.

As to GUUCCGAUCGCGUAGUGGUAACACGUCUCCCUCCUAAGGAGAAGACUGCGGGAUCGAGUCCCGUACGGAACG [U7A G9C A15G G23A U53A], the yeast fitness is 0.505.

For GUUCCGAUGCCGUAAUGGUAACGCGUCUCCCUCCUAAGGAGAAGACUGCGGGUUCGAGUCCCGUACGGAACG [U7A G10C], the yeast fitness is 0.617.

As to GUUCCGAUGGCGUAAUGGUAACGCGUCUCCCUCCUAAGGAGAAGACUGCGGGUUCGAGUCCAGUACGGGGCG [U7A C62A A69G A70G], the yeast fitness was at most 0.5.

As to GUUCCGAUGGCGUAAUGGUAACGCGUCUCCCUCCUAAGGAGAAGACUGCGGGUUGGACUCCCGUACGGAACG [U7A C55G G58C], the yeast fitness is at most 0.5.

Consider GUUCCGAUCGCGUAAUGGUAACGCGUCUCCCUCCUAAGGCGAAGACUGCGGGUUCGAGUCCAGUACGGAACG [U7A G9C A40C C62A], for which the yeast fitness is at most 0.5.

For GUUCCGAUGCCGUAAUGGUAACGCGUGUCCCACCUAAGGAGAAGACUGCGGGUUCGAGUCCCGUACGGAACG [U7A G10C C27G U32A], the yeast fitness is at most 0.5.

For GUUCCGAUGCCGUAAUGGUAAUGCGUGUCCCUCCUAAGGAGAAGACUGCGGGUUCGAGUCCCGUAUGGAACG [U7A G10C C22U C27G C66U], the yeast fitness is at most 0.5.

As to GUUCCGAUAGCGAAAUGGUAACGCGUCUCCCUCCUAAGGAGAAGACUACGGGUGCGAGUCACGUACGGAACG [U7A G9A U13A G48A U54G C61A], the yeast fitness is at most 0.5.

Turning to GUUCCGAUAGCGUAAUGGUAACGAGUCUCCCUCCUAAGGAGAAGACUGCGGGUUCGAGUCCCGUACGGAACG [U7A G9A C24A], the yeast fitness is at most 0.5.

In the case of GUUCCGAUGGCGUAAUGGUAACGCGUCUCCCUCCUAAGGAGAAGACUGCGGGUUCGAGUCUCGUACGGAACG [U7A C61U], the yeast fitness was 0.66.

Regarding GUUCCGAUCGCGUAAUGGUAACGAGUCUCCCUCCUAAGGAGAUGACUGCGGAUUCGAGUGCCGUACGGUCCG [U7A G9C C24A A43U G52A C60G A69U A70C], the yeast fitness is at most 0.5.

In the case of GUUCCGAUAGCGAAAUGGUAACGCGUCUCCCUCCUAAGGAGAAGACUGCGGGUUCGAGUCCCGUACGGAACG [U7A G9A U13A], the yeast fitness is 0.6.

Consider GUUCCGAUGACGUAUUGGUAACGCGUCUCCCUCCUAAGGAGAAGACUGCGGGUUCGAGUCCCGUACGGAACG [U7A G10A A15U], for which the yeast fitness was 0.568.

Consider GUUCCGAUCGCGCAAUGGUAACGCGUCUCCCUCCUAAGGAGAAGACUGCGGGUUCGACUCCCGUCCGGGACG [U7A G9C U13C G58C A65C A69G], for which the yeast fitness was at most 0.5.
